Laboratory results published in ChEMBL document CHEMBL1127623, “Synthesis and structure-activity relationships of the novel homopropargylamine antimycotics” (1994).
Values after ≈ are worked out from the molar mass of the structure shown. One block for each compound: values may come before it.

Tests used:
Aspergillus fumigatus = assay: Tested in vitro for minimum inhibitory concentration against Aspergillus fumigatus; format: functional
Summary of the method: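 Tube dilution in Sabouraud's dextrose broth (pH 6.5). Compounds were dissolved in DMSO and serially diluted in medium. The inoculum was harvested by spatula from Kimmig agar cultures grown 21 days at 30 °C. Tubes were read after 72 h at 30 °C. MIC was the lowest concentration with no macroscopically detectable growth.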

Candida albicans [1] = assay: Tested in vitro for minimum inhibitory concentration against candida albicans 124; format: functional
Summary of the method: (§1)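 Yeast broth dilution in malt extract broth (pH 4.8) in glass tubes, with compounds in DMSO serially diluted in medium. Blastospores came from cultures shaken about 30 h at 37 °C in yeast nitrogen base. Growth was read after 48 h at 30 °C. MIC was the lowest concentration without macroscopically visible growth.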

Candida parapsilosis = assay: Tested in vitro for minimum inhibitory concentration against candida parapsilosis 39; format: functional; conditions: Lodderomyces parapsilosis; summary of the method: as §1
Microsporum canis = assay: Tested in vitro for minimum inhibitory concentration against microsporum canis; format: functional
Summary of the method: (§2)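 Serial dilutions were made from DMSO solutions into Sabouraud's dextrose broth (pH 6.5) in glass tubes. Inoculum was taken by spatula from Kimmig agar cultures grown 21 days at 30 °C. Incubation was 7 days at 30 °C. MIC was the lowest concentration at which growth was macroscopically undetectable.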

Sporothrix schenckii = assay: Tested in vitro for minimum inhibitory concentration against sporothrix schenck ii; format: functional; summary of the method: as §2
Candida albicans [2] = assay: Tested in vitro for minimum inhibitory concentration against candida albicans 9; format: functional; summary of the method: as §1
[3] = tested on: Trichophyton mentagrophytes; assay: Tested in vitro for minimum inhibitory concentration against Trichophyton mentagrophytes

Structure (SMILES): CN(CCC#CC(C)(C)C)CCc1cccc2ccccc12
MIC (Aspergillus fumigatus): 50 µg/mL (≈ 170 µM)
MIC (Candida albicans [1]): 200 µg/mL (≈ 682 µM)
MIC (Candida parapsilosis): 100 µg/mL (≈ 341 µM)
MIC (Microsporum canis): 3.13 µg/mL (≈ 10.7 µM)
MIC (Sporothrix schenckii): 12.5 µg/mL (≈ 42.6 µM)
MIC (Candida albicans [2]): 100 µg/mL (≈ 341 µM)
MIC [3]: 0.8 µg/mL (≈ 2.73 µM)

Structure (SMILES): CC(CC#CC(C)(C)C)N(C)Cc1cccc2ccccc12 (configuration not stated)
MIC (Aspergillus fumigatus): > 200 µg/mL
MIC (Candida albicans [1]): > 200 µg/mL
MIC (Candida parapsilosis): 100 µg/mL (≈ 341 µM)
MIC (Microsporum canis): 1.56 µg/mL (≈ 5.32 µM)
MIC (Sporothrix schenckii): > 200 µg/mL
MIC (Candida albicans [2]): 200 µg/mL (≈ 682 µM)
MIC [3]: 1.56 µg/mL (≈ 5.32 µM)

Structure (SMILES): CCN(Cc1cccc2ccccc12)C(=O)OCCC#CC(C)(C)C
MIC (Aspergillus fumigatus): > 200 µg/mL
MIC (Candida albicans [1]): > 200 µg/mL
MIC (Candida parapsilosis): 25 µg/mL (≈ 74.1 µM)
MIC (Microsporum canis): 100 µg/mL (≈ 296 µM)
MIC (Sporothrix schenckii): > 200 µg/mL
MIC (Candida albicans [2]): > 200 µg/mL
MIC [3]: 100 µg/mL (≈ 296 µM)

Structure (SMILES): CN(CCCCC#CC(C)(C)C)Cc1cccc2ccccc12
MIC (Aspergillus fumigatus): > 200 µg/mL
MIC (Candida albicans [1]): > 200 µg/mL
MIC (Candida parapsilosis): > 200 µg/mL
MIC (Microsporum canis): 25 µg/mL (≈ 81.3 µM)
MIC (Sporothrix schenckii): > 200 µg/mL
MIC (Candida albicans [2]): 200 µg/mL (≈ 650 µM)
MIC [3]: 12.5 µg/mL (≈ 40.7 µM)

Structure (SMILES): CN(C/C=C/C#CC(C)(C)C)Cc1cccc2ccccc12 [TERBINAFINE]
MIC (Aspergillus fumigatus): 0.8 µg/mL (≈ 2.75 µM)
MIC (Candida albicans [1]): 25 µg/mL (≈ 85.8 µM)
MIC (Candida parapsilosis): 0.8 µg/mL (≈ 2.75 µM)
MIC (Microsporum canis): 0.006 µg/mL (≈ 0.0206 µM)
MIC (Sporothrix schenckii): 0.4 µg/mL (≈ 1.37 µM)
MIC (Candida albicans [2]): 6.25 µg/mL (≈ 21.4 µM)
MIC [3]: 0.003 µg/mL (≈ 0.0103 µM)

Structure (SMILES): C=C(C#CC(C)(C)C)CN(C)Cc1cccc2ccccc12
MIC (Aspergillus fumigatus): 50 µg/mL (≈ 172 µM)
MIC (Candida albicans [1]): > 200 µg/mL
MIC (Candida parapsilosis): 6.25 µg/mL (≈ 21.4 µM)
MIC (Microsporum canis): 0.5 µg/mL (≈ 1.72 µM)
MIC (Sporothrix schenckii): 1.56 µg/mL (≈ 5.35 µM)
MIC (Candida albicans [2]): > 200 µg/mL
MIC [3]: 0.05 µg/mL (≈ 0.172 µM)

Structure (SMILES): CC(C)(C)C#CCCOCc1cccc2ccccc12
MIC (Aspergillus fumigatus): 1.56 µg/mL (≈ 5.86 µM)
MIC (Candida albicans [1]): > 200 µg/mL
MIC (Candida parapsilosis): > 200 µg/mL
MIC (Microsporum canis): 0.4 µg/mL (≈ 1.5 µM)
MIC (Sporothrix schenckii): > 200 µg/mL
MIC (Candida albicans [2]): 200 µg/mL (≈ 751 µM)
MIC [3]: 0.4 µg/mL (≈ 1.5 µM)

Structure (SMILES): CN(CC#CC(C)(C)C)CCc1cccc2ccccc12
MIC (Aspergillus fumigatus): > 50 µg/mL
MIC (Candida albicans [1]): 100 µg/mL (≈ 358 µM)
MIC (Candida parapsilosis): 50 µg/mL (≈ 179 µM)
MIC (Microsporum canis): 1.56 µg/mL (≈ 5.58 µM)
MIC (Sporothrix schenckii): 6.25 µg/mL (≈ 22.4 µM)
MIC (Candida albicans [2]): 50 µg/mL (≈ 179 µM)
MIC [3]: 1.56 µg/mL (≈ 5.58 µM)

Structure (SMILES): CC(C#CC(C)(C)C)CN(C)Cc1cccc2ccccc12 (configuration not stated)
MIC (Aspergillus fumigatus): > 200 µg/mL
MIC (Candida albicans [1]): > 200 µg/mL
MIC (Candida parapsilosis): 200 µg/mL (≈ 682 µM)
MIC (Microsporum canis): 0.8 µg/mL (≈ 2.73 µM)
MIC (Sporothrix schenckii): 12.5 µg/mL (≈ 42.6 µM)
MIC (Candida albicans [2]): > 200 µg/mL
MIC [3]: 0.8 µg/mL (≈ 2.73 µM)

Structure (SMILES): CN(CCCC#CC(C)(C)C)Cc1cccc2ccccc12
MIC (Aspergillus fumigatus): 50 µg/mL (≈ 170 µM)
MIC (Candida albicans [1]): 200 µg/mL (≈ 682 µM)
MIC (Candida parapsilosis): 0.8 µg/mL (≈ 2.73 µM)
MIC (Microsporum canis): 0.2 µg/mL (≈ 0.682 µM)
MIC (Sporothrix schenckii): 1.56 µg/mL (≈ 5.32 µM)
MIC (Candida albicans [2]): > 200 µg/mL
MIC [3]: 0.05 µg/mL (≈ 0.17 µM)

Structure (SMILES): CN(CC#CC(C)(C)C)Cc1cccc2ccccc12
MIC (Aspergillus fumigatus): > 200 µg/mL
MIC (Candida albicans [1]): > 200 µg/mL
MIC (Candida parapsilosis): > 200 µg/mL
MIC (Microsporum canis): 25 µg/mL (≈ 94.2 µM)
MIC (Sporothrix schenckii): > 200 µg/mL
MIC (Candida albicans [2]): 200 µg/mL (≈ 754 µM)
MIC [3]: 12.5 µg/mL (≈ 47.1 µM)

Stronger by MIC (Aspergillus fumigatus), values ahead:

MIC (Aspergillus fumigatus): 0.2 µg/mL (≈ 0.586 µM)
MIC (Candida albicans [1]): 12.5 µg/mL (≈ 36.6 µM)
MIC (Candida parapsilosis): 0.4 µg/mL (≈ 1.17 µM)
MIC (Microsporum canis): 0.006 µg/mL (≈ 0.0176 µM)
MIC (Sporothrix schenckii): 3.13 µg/mL (≈ 9.17 µM)
MIC (Candida albicans [2]): 6.25 µg/mL (≈ 18.3 µM)
MIC [3]: 0.01 µg/mL (≈ 0.0293 µM)
Structure (SMILES): CN(CCC#CC(C)(C)c1ccccc1)Cc1cccc2ccccc12

MIC (Aspergillus fumigatus): 0.2 µg/mL (≈ 0.682 µM)
MIC (Candida albicans [1]): 200 µg/mL (≈ 682 µM)
MIC (Candida parapsilosis): 3.13 µg/mL (≈ 10.7 µM)
MIC (Microsporum canis): 0.02 µg/mL (≈ 0.0682 µM)
MIC (Sporothrix schenckii): 12.5 µg/mL (≈ 42.6 µM)
MIC (Candida albicans [2]): 50 µg/mL (≈ 170 µM)
MIC [3]: 0.05 µg/mL (≈ 0.17 µM)
Structure (SMILES): CCN(CCC#CC(C)(C)C)Cc1cccc2ccccc12

MIC (Aspergillus fumigatus): 0.1 µg/mL (≈ 0.341 µM)
MIC (Candida albicans [1]): 50 µg/mL (≈ 170 µM)
MIC (Candida parapsilosis): 1.56 µg/mL (≈ 5.32 µM)
MIC (Microsporum canis): 0.01 µg/mL (≈ 0.0341 µM)
MIC (Sporothrix schenckii): 3.13 µg/mL (≈ 10.7 µM)
MIC (Candida albicans [2]): 12.5 µg/mL (≈ 42.6 µM)
MIC [3]: 0.006 µg/mL (≈ 0.0204 µM)
Structure (SMILES): CCC(C)(C)C#CCCN(C)Cc1cccc2ccccc12

MIC (Aspergillus fumigatus): 0.1 µg/mL (≈ 0.358 µM)
MIC (Candida albicans [1]): 50 µg/mL (≈ 179 µM)
MIC (Candida parapsilosis): 1.56 µg/mL (≈ 5.58 µM)
MIC (Microsporum canis): 0.01 µg/mL (≈ 0.0358 µM)
MIC (Sporothrix schenckii): 3.13 µg/mL (≈ 11.2 µM)
MIC (Candida albicans [2]): 50 µg/mL (≈ 179 µM)
MIC [3]: 0.006 µg/mL (≈ 0.0215 µM)
Structure (SMILES): CN(CCC#CC(C)(C)C)Cc1cccc2ccccc12

MIC (Aspergillus fumigatus): 0.05 µg/mL (≈ 0.163 µM)
MIC (Candida albicans [1]): 25 µg/mL (≈ 81.3 µM)
MIC (Candida parapsilosis): 0.4 µg/mL (≈ 1.3 µM)
MIC (Microsporum canis): 0.003 µg/mL (≈ 0.00976 µM)
MIC (Sporothrix schenckii): 1.56 µg/mL (≈ 5.07 µM)
MIC (Candida albicans [2]): 12.5 µg/mL (≈ 40.7 µM)
MIC [3]: 0.003 µg/mL (≈ 0.00976 µM)
Structure (SMILES): CCCC(C)(C)C#CCCN(C)Cc1cccc2ccccc12
